Data taken from ChEMBL document CHEMBL2157880, “Synthesis, antimycobacterial and antibacterial activity of ciprofloxacin derivatives containing a N-substituted benzyl moiety” (2012).
Values after ≈ are worked out from the molar mass of the structure shown.

Experiments:
Assay type in all cases: functional
[1] = test system: Mycobacterium tuberculosis; experiment: Antimycobacterial activity against Mycobacterium tuberculosis H37Rv ATCC 27294 by microplate alamar blue assay
Outline: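 Microplate Alamar Blue fluorescence assay on strain H37Rv ATCC 27294. MIC was the lowest concentration cutting fluorescence by ≥90% against the mean of replicate bacterium-only controls.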

Staphylococcus aureus [2] = experiment: Antibacterial activity against Staphylococcus aureus ATCC 2592 after 18 to 24 hrs by NCCLS method
Outline: (§1)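 Standard NCCLS (M100-S11) MIC testing against Gram-positive and Gram-negative strains. Plates were incubated at 35 °C for 18–24 h. The MIC was read as the lowest concentration giving complete inhibition of visible bacterial growth.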

Staphylococcus aureus [3] = experiment: Antibacterial activity against methicillin-sensitive Staphylococcus aureus 10-11 after 18 to 24 hrs by NCCLS method; outline: as §1
Staphylococcus aureus [4] = experiment: Antibacterial activity against methicillin-sensitive Staphylococcus aureus 10-13 after 18 to 24 hrs by NCCLS method; outline: as §1
Staphylococcus aureus [5] = experiment: Antibacterial activity against methicillin-sensitive Staphylococcus aureus 10-14 after 18 to 24 hrs by NCCLS method; outline: as §1
Staphylococcus aureus [6] = experiment: Antibacterial activity against methicillin-resistant Staphylococcus aureus 10-11 after 18 to 24 hrs by NCCLS method
Outline: (§2)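 Incubated at 35 °C for 18–24 h under NCCLS (M100-S11) standards. MIC was read as the lowest concentration giving complete inhibition of visible bacterial growth.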

Staphylococcus aureus [7] = experiment: Antibacterial activity against methicillin-resistant Staphylococcus aureus 10-13 after 18 to 24 hrs by NCCLS method; outline: as §2
Staphylococcus aureus [8] = experiment: Antibacterial activity against methicillin-resistant Staphylococcus aureus 10-15 after 18 to 24 hrs by NCCLS method; outline: as §2
[9] = test system: Staphylococcus epidermidis; experiment: Antibacterial activity against methicillin-sensitive Staphylococcus epidermidis 10-11 after 18 to 24 hrs by NCCLS method; outline: as §1
[10] = test system: Staphylococcus epidermidis; experiment: Antibacterial activity against methicillin-sensitive Staphylococcus epidermidis 10-15 after 18 to 24 hrs by NCCLS method; outline: as §2
[11] = test system: Staphylococcus epidermidis; experiment: Antibacterial activity against methicillin-resistant Staphylococcus epidermidis 10-10 after 18 to 24 hrs by NCCLS method; outline: as §2
[12] = test system: Staphylococcus epidermidis; experiment: Antibacterial activity against methicillin-resistant Staphylococcus epidermidis 10-13 after 18 to 24 hrs by NCCLS method; outline: as §2
Enterococcus faecalis [13] = experiment: Antibacterial activity against Enterococcus faecalis 10-5 after 18 to 24 hrs by NCCLS method; outline: as §1
Enterococcus faecalis [14] = experiment: Antibacterial activity against Enterococcus faecalis 10-6 after 18 to 24 hrs by NCCLS method; outline: as §1
Enterococcus faecalis [15] = experiment: Antibacterial activity against Enterococcus faecalis 10-7 after 18 to 24 hrs by NCCLS method; outline: as §1
Enterococcus faecium [16] = experiment: Antibacterial activity against Enterococcus faecium 10-6 after 18 to 24 hrs by NCCLS method; outline: as §1
Enterococcus faecium [17] = experiment: Antibacterial activity against Enterococcus faecium 10-9 after 18 to 24 hrs by NCCLS method; outline: as §1
Streptococcus pneumoniae [18] = experiment: Antibacterial activity against Streptococcus pneumoniae 10-1 after 18 to 24 hrs by NCCLS method; outline: as §1
Streptococcus pneumoniae [19] = experiment: Antibacterial activity against Streptococcus pneumoniae 10-6 after 18 to 24 hrs by NCCLS method; outline: as §1
Escherichia coli [20] = experiment: Antibacterial activity against Escherichia coli ATCC 25922 after 18 to 24 hrs by NCCLS method; outline: as §1
Escherichia coli [21] = experiment: Antibacterial activity against Escherichia coli 10-1 after 18 to 24 hrs by NCCLS method; outline: as §1
Escherichia coli [22] = experiment: Antibacterial activity against Escherichia coli 10-2 after 18 to 24 hrs by NCCLS method; outline: as §1
Escherichia coli [23] = experiment: Antibacterial activity against Escherichia coli 10-3 after 18 to 24 hrs by NCCLS method; outline: as §1
Escherichia coli [24] = experiment: Antibacterial activity against extended spectrum beta-lactamases producing Escherichia coli 10-2 after 18 to 24 hrs by NCCLS method; outline: as §1
Escherichia coli [25] = experiment: Antibacterial activity against extended spectrum beta-lactamases producing Escherichia coli 10-3 after 18 to 24 hrs by NCCLS method; outline: as §1
Escherichia coli [26] = experiment: Antibacterial activity against extended spectrum beta-lactamases producing Escherichia coli 10-4 after 18 to 24 hrs by NCCLS method; outline: as §1
Klebsiella pneumoniae [27] = experiment: Antibacterial activity against Klebsiella pneumoniae 10-2 after 18 to 24 hrs by NCCLS method; outline: as §1
Klebsiella pneumoniae [28] = experiment: Antibacterial activity against Klebsiella pneumoniae 10-3 after 18 to 24 hrs by NCCLS method; outline: as §1
Klebsiella pneumoniae [29] = experiment: Antibacterial activity against Klebsiella pneumoniae 10-4 after 18 to 24 hrs by NCCLS method; outline: as §1
Klebsiella pneumoniae [30] = experiment: Antibacterial activity against extended spectrum beta-lactamases producing Klebsiella pneumoniae 10-1 after 18 to 24 hrs by NCCLS method; outline: as §1
Klebsiella pneumoniae [31] = experiment: Antibacterial activity against extended spectrum beta-lactamases producing Klebsiella pneumoniae 10-2 after 18 to 24 hrs by NCCLS method; outline: as §1
Klebsiella pneumoniae [32] = experiment: Antibacterial activity against extended spectrum beta-lactamases producing Klebsiella pneumoniae 10-3 after 18 to 24 hrs by NCCLS method; outline: as §1
Pseudomonas aeruginosa [33] = experiment: Antibacterial activity against Pseudomonas aeruginosa 10-5 after 18 to 24 hrs by NCCLS method; outline: as §1
Pseudomonas aeruginosa [34] = experiment: Antibacterial activity against Pseudomonas aeruginosa 10-9 after 18 to 24 hrs by NCCLS method; outline: as §1
Pseudomonas aeruginosa [35] = experiment: Antibacterial activity against Pseudomonas aeruginosa 10-12 after 18 to 24 hrs by NCCLS method; outline: as §1
Pseudomonas aeruginosa [36] = experiment: Antibacterial activity against Pseudomonas aeruginosa 10-15 after 18 to 24 hrs by NCCLS method; outline: as §1
Pseudomonas aeruginosa [37] = experiment: Antibacterial activity against Pseudomonas aeruginosa 10-18 after 18 to 24 hrs by NCCLS method; outline: as §1
Pseudomonas aeruginosa [38] = experiment: Antibacterial activity against Pseudomonas aeruginosa 10-20 after 18 to 24 hrs by NCCLS method; outline: as §1

| SMILES | MIC [1] | MIC (Staphylococcus aureus [2]) | MIC (Staphylococcus aureus [3]) | MIC (Staphylococcus aureus [4]) | MIC (Staphylococcus aureus [5]) | MIC (Staphylococcus aureus [6]) | MIC (Staphylococcus aureus [7]) | MIC (Staphylococcus aureus [8]) | MIC [9] | MIC [10] | MIC [11] | MIC [12] | MIC (Enterococcus faecalis [13]) | MIC (Enterococcus faecalis [14]) | MIC (Enterococcus faecalis [15]) | MIC (Enterococcus faecium [16]) | MIC (Enterococcus faecium [17]) | MIC (Streptococcus pneumoniae [18]) | MIC (Streptococcus pneumoniae [19]) | MIC (Escherichia coli [20]) | further results |
| --- | --- | --- | --- | --- | --- | --- | --- | --- | --- | --- | --- | --- | --- | --- | --- | --- | --- | --- | --- | --- | --- |
| COc1ccc(CN2CCN(c3cc4c(cc3F)c(=O)c(C(=O)O)cn4C3CC3)CC2)c(OC)c1OC | 16 µg/mL (≈ 31.3 µM) | 0.5 µg/mL (≈ 0.977 µM) | 0.125 µg/mL (≈ 0.244 µM) | 0.25 µg/mL (≈ 0.489 µM) | 0.125 µg/mL (≈ 0.244 µM) | 16 µg/mL (≈ 31.3 µM) | 64 µg/mL (≈ 125 µM) | 16 µg/mL (≈ 31.3 µM) | 0.25 µg/mL (≈ 0.489 µM) | 16 µg/mL (≈ 31.3 µM) | 64 µg/mL (≈ 125 µM) | 64 µg/mL (≈ 125 µM) | 16 µg/mL (≈ 31.3 µM) | > 128 µg/mL | 64 µg/mL (≈ 125 µM) | 8 µg/mL (≈ 15.6 µM) | 32 µg/mL (≈ 62.6 µM) | 8 µg/mL (≈ 15.6 µM) | 64 µg/mL (≈ 125 µM) | 0.5 µg/mL (≈ 0.977 µM) | MIC (Escherichia coli [21]): > 128 µg/mL; MIC (Escherichia coli [22]): 16 µg/mL (≈ 31.3 µM); MIC (Escherichia coli [23]): 64 µg/mL (≈ 125 µM); MIC (Escherichia coli [24]): > 128 µg/mL; MIC (Escherichia coli [25]): > 128 µg/mL; MIC (Escherichia coli [26]): 64 µg/mL (≈ 125 µM); MIC (Klebsiella pneumoniae [27]): > 128 µg/mL; MIC (Klebsiella pneumoniae [28]): 16 µg/mL (≈ 31.3 µM); MIC (Klebsiella pneumoniae [29]): > 128 µg/mL; MIC (Klebsiella pneumoniae [30]): > 128 µg/mL; MIC (Klebsiella pneumoniae [31]): > 128 µg/mL; MIC (Klebsiella pneumoniae [32]): > 128 µg/mL; MIC (Pseudomonas aeruginosa [33]): 32 µg/mL (≈ 62.6 µM); MIC (Pseudomonas aeruginosa [34]): 32 µg/mL (≈ 62.6 µM); MIC (Pseudomonas aeruginosa [35]): 64 µg/mL (≈ 125 µM); MIC (Pseudomonas aeruginosa [36]): 32 µg/mL (≈ 62.6 µM); MIC (Pseudomonas aeruginosa [37]): 64 µg/mL (≈ 125 µM); MIC (Pseudomonas aeruginosa [38]): 32 µg/mL (≈ 62.6 µM) |
| COc1cc(CN2CCN(c3cc4c(cc3F)c(=O)c(C(=O)O)cn4C3CC3)CC2)cc(OC)c1OC | 32 µg/mL (≈ 62.6 µM) | 0.25 µg/mL (≈ 0.489 µM) | 0.25 µg/mL (≈ 0.489 µM) | 0.5 µg/mL (≈ 0.977 µM) | 0.25 µg/mL (≈ 0.489 µM) | 64 µg/mL (≈ 125 µM) | 128 µg/mL (≈ 250 µM) | 32 µg/mL (≈ 62.6 µM) | 0.5 µg/mL (≈ 0.977 µM) | 32 µg/mL (≈ 62.6 µM) | 32 µg/mL (≈ 62.6 µM) | 32 µg/mL (≈ 62.6 µM) | 8 µg/mL (≈ 15.6 µM) | 64 µg/mL (≈ 125 µM) | 64 µg/mL (≈ 125 µM) | 4 µg/mL (≈ 7.82 µM) | 32 µg/mL (≈ 62.6 µM) | 4 µg/mL (≈ 7.82 µM) | 64 µg/mL (≈ 125 µM) | 1 µg/mL (≈ 1.95 µM) | MIC (Escherichia coli [21]): > 128 µg/mL; MIC (Escherichia coli [22]): 32 µg/mL (≈ 62.6 µM); MIC (Escherichia coli [23]): > 128 µg/mL; MIC (Escherichia coli [24]): > 128 µg/mL; MIC (Escherichia coli [25]): > 128 µg/mL; MIC (Escherichia coli [26]): > 128 µg/mL; MIC (Klebsiella pneumoniae [27]): > 128 µg/mL; MIC (Klebsiella pneumoniae [28]): 32 µg/mL (≈ 62.6 µM); MIC (Klebsiella pneumoniae [29]): > 128 µg/mL; MIC (Klebsiella pneumoniae [30]): > 128 µg/mL; MIC (Klebsiella pneumoniae [31]): > 128 µg/mL; MIC (Klebsiella pneumoniae [32]): > 128 µg/mL; MIC (Pseudomonas aeruginosa [33]): 32 µg/mL (≈ 62.6 µM); MIC (Pseudomonas aeruginosa [34]): 32 µg/mL (≈ 62.6 µM); MIC (Pseudomonas aeruginosa [35]): 32 µg/mL (≈ 62.6 µM); MIC (Pseudomonas aeruginosa [36]): 64 µg/mL (≈ 125 µM); MIC (Pseudomonas aeruginosa [37]): 128 µg/mL (≈ 250 µM); MIC (Pseudomonas aeruginosa [38]): 64 µg/mL (≈ 125 µM) |
